Assay results as given in ChEMBL document CHEMBL2417547 (J Med Chem, 2013).

How the values were obtained:
[1] = species on record: Homo sapiens; assay: Selectivity factor, ratio of IC50 for human CYP11B2 to IC50 for human CYP11B1
In short: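 V79MZh hamster fibroblasts expressing human CYP11B1 or CYP11B2 were incubated with [1,2-3H]-11-deoxycorticosterone (100 nM) plus inhibitor at a range of concentrations. […] The selectivity factor is IC50(CYP11B2)/IC50(CYP11B1).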

[2] = molecular target: T1, Cytochrome P450 11B1, mitochondrial (Homo sapiens, UniProt P15538); assay: Inhibition of human CYP11B1 expressed in hamster V79MZh cells using [1,2-3H]-11-deoxycorticosterone as substrate; format: cell-based
T1 sequence (P15538 whole entry): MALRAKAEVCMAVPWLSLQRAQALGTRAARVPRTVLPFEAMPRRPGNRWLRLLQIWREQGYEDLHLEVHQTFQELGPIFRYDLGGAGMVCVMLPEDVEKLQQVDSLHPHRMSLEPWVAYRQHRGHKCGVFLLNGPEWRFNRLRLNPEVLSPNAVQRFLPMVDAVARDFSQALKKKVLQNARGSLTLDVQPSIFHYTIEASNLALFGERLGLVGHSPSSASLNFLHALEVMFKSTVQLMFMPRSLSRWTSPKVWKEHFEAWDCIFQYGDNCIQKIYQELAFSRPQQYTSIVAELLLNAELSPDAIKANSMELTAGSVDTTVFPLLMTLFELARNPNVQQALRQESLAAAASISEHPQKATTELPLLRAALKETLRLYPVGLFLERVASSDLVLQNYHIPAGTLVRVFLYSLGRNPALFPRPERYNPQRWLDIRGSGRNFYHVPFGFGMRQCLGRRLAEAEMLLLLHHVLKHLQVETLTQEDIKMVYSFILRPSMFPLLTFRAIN
In short: (§1)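 V79MZh hamster fibroblasts expressing human CYP11B1 or CYP11B2 were incubated with [1,2-3H]-11-deoxycorticosterone (100 nM) plus inhibitor at a range of concentrations. The selectivity factor is IC50(CYP11B2)/IC50(CYP11B1).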

[3] = molecular target: T2, Cytochrome P450 11B2, mitochondrial (Homo sapiens, UniProt P19099); assay: Inhibition of human CYP11B2 expressed in hamster V79MZh cells using [1,2-3H]-11-deoxycorticosterone as substrate; format: cell-based; in short: as §1
T2 sequence (P19099 whole entry): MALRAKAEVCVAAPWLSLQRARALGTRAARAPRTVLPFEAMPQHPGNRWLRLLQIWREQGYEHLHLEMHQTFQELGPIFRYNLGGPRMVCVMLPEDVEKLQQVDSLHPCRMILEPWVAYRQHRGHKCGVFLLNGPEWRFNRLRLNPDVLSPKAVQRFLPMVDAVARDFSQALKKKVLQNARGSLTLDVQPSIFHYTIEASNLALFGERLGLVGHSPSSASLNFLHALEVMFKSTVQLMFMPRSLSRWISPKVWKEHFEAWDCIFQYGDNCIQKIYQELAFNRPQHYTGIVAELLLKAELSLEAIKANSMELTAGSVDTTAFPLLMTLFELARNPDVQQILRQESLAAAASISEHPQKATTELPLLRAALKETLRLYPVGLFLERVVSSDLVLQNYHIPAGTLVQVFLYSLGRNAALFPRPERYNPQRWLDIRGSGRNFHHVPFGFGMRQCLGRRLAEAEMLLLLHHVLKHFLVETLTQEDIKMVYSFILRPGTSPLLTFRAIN

[4] = Cytotoxicity against HEK293 cells after 24 hrs; format: cell-based; conditions: human, read-out: LC50
In short: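 HEK 293 cells seeded at 2 × 10⁵ cells per well; compounds added 24 h after seeding at 1% final DMSO. Living cell mass determined after 24 h incubation; LC₅₀ calculated. Doxorubicin positive control, rifampicin negative control. Mean of more than three repeats.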

[5] = molecular target: T3, CYP19 (aromatase) (Homo sapiens, UniProt P11511); assay: Inhibition of microsomal CYP19 in human placenta using [1beta-3H]-androstenedione as substrate at 2 uM by 3H2O method relative to control; conditions: placental microsomes, probe [1beta-3H]-androstenedione
T3 sequence (P11511 whole entry): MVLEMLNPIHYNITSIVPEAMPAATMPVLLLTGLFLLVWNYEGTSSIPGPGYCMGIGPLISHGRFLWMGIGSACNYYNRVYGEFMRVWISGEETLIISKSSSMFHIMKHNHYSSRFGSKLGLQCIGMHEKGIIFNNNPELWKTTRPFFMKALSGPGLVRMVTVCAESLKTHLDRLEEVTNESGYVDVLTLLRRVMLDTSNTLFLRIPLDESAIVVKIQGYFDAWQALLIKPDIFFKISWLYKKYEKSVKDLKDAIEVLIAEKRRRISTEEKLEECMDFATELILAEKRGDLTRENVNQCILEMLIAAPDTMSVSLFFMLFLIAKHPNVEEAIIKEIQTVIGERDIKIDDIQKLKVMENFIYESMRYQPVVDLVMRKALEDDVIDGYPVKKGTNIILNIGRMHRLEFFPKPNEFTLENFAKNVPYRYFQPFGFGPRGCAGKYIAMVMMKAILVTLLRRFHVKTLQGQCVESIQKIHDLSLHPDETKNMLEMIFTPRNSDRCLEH
In short: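 Human placental microsomes as the CYP19 source, with [1β-3H]androstenedione at 500 nM. Activity read by 3H2O release. Compound at 2 μM. Percent inhibition is the mean of at least three experiments (deviations <25%); values ≤5% are not significant.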

[6] = molecular target: T4, CYP17 (Homo sapiens, UniProt P05093); assay: Inhibition of human CYP17 expressed in Escherichia coli co-expressing rat NADPH-P450 reductase using progesterone as substrate at 2 uM relative to control; conditions: probe progesterone
T4 sequence (P05093 whole entry): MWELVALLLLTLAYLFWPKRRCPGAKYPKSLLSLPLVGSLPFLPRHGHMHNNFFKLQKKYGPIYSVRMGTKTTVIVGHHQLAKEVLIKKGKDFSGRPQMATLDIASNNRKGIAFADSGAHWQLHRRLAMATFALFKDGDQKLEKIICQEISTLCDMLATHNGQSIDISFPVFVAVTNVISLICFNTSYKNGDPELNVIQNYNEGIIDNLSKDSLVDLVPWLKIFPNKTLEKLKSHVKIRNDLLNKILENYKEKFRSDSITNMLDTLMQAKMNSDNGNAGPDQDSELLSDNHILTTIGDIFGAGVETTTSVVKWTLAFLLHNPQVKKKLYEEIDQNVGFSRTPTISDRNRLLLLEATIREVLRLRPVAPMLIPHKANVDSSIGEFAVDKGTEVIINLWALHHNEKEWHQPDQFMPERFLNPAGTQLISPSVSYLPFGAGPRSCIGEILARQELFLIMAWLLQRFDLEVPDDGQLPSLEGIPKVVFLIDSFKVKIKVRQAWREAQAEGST
In short: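 Human CYP17 expressed in E. coli, co-expressing rat NADPH-P450 reductase. Progesterone substrate at 25 μM with NADPH cofactor. Test compound at 2 μM. Percent inhibition is the mean of at least three experiments (deviations <25%); values ≤5% are treated as not significant.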

| Compound | Ratio IC50 [1] | IC50 [2] | IC50 [3] | CC50 at 24 h [4] | inhibition at 2 µM [5] | inhibition at 2 µM [6] |
| --- | --- | --- | --- | --- | --- | --- |
| NC(=O)c1cncc(Cc2ccc(-c3ccccc3)nc2)c1 | 6.9 | 427 nM | 2920 nM |  |  |  |
| CC(c1ccc(-c2cccc3ccccc23)nc1)n1ccnc1 (configuration not stated) | 4.6 | 60 nM | 273 nM |  |  |  |
| COc1cncc(Cc2ccc(-c3ccccc3)nc2)c1 | 5.1 | 5 nM | 25 nM |  |  |  |
| c1ccc(-c2ccc(C(C3CC3)n3ccnc3)cn2)cc1 (configuration not stated) | 1.2 | 21 nM | 25 nM |  |  |  |
| c1ccc(-c2ccc(Oc3cccnc3)cn2)cc1 | 1.9 | 1020 nM | 1880 nM |  |  |  |
| c1ccc(-c2ccc(C(c3ccco3)n3ccnc3)cn2)cc1 (configuration not stated) | 1.1 | 69 nM | 74 nM |  |  |  |
| CCC(c1ccc(-c2ccccc2)nc1)n1ccnc1 (configuration not stated) | 3.4 | 28 nM | 92 nM |  |  |  |
| c1ccc(-c2ccc(Cc3cncc4ccccc34)cn2)cc1 | 4.2 | 6 nM | 23 nM |  |  |  |
| CO[C@H]1/C=C/O[C@@]2(C)Oc3c(C)c(O)c4c(O)c(c(/C=N/N5CCN(C)CC5)c(O)c4c3C2=O)NC(=O)/C(C)=C\C=C\[C@H](C)[C@H](O)[C@@H](C)[C@@H](O)[C@@H](C)[C@H](OC(C)=O)[C@@H]1C [RIFAMPIN] |  |  |  | > 100000 nM |  |  |
| Fc1cncc(Cc2ccc(-c3ccccc3)nc2)c1 | 3.4 | 125 nM | 419 nM |  |  |  |
| c1ccc(-c2ccc(Cn3ccnc3)nn2)cc1 | 2.7 | 1710 nM | 4540 nM |  |  |  |
| CC(C)C(c1ccc(-c2ccccc2)nc1)n1ccnc1 (configuration not stated) | 2.4 |  | 28 nM |  |  |  |
| Cc1ccncc1Cc1ccc(-c2ccccc2)nc1 | 2.4 | 8 nM | 19 nM |  |  |  |
| c1ccc2c(-c3ccc(C(C4CC4)n4ccnc4)cn3)cccc2c1 (configuration not stated) | 1.5 | 151 nM | 220 nM |  |  |  |
| CC(c1ccc(-c2ccccc2)nc1)n1ccnc1 (configuration not stated) | 6.1 | 33 nM | 200 nM |  | 1% | 13% |
| c1ccc(-c2ccc(Cc3ccncc3)cn2)cc1 | 6.4 | 98 nM | 621 nM |  |  |  |

| Compound | Ratio IC50 [1] | IC50 [2] | IC50 [3] | CC50 at 24 h [4] | inhibition at 2 µM [5] | inhibition at 2 µM [6] |
| --- | --- | --- | --- | --- | --- | --- |
| c1ccc(-c2ccc(C(c3ccccc3)n3ccnc3)cn2)cc1 (configuration not stated) | 0.9 | 124 nM | 110 nM |  |  |  |
| c1ccc2c(-c3ccc(Cn4ccnc4)cn3)cccc2c1 | 9.7 | 68 nM | 656 nM |  |  |  |
| COc1cccc2c1C(=O)c1c(O)c3c(c(O)c1C2=O)C[C@@](O)(C(=O)CO)C[C@@H]3O[C@H]1C[C@H](N)[C@H](O)[C@H](C)O1 [DOXORUBICIN] |  |  |  | 4300 nM |  |  |
| c1cn(C(c2ccc(-c3ccsc3)nc2)C2CC2)cn1 (configuration not stated) | 2.8 | 11 nM | 31 nM |  |  |  |
| c1cn(Cc2ccc(-c3ccsc3)nc2)cn1 | 5.6 | 181 nM | 1020 nM |  |  |  |
| c1ccc(-c2ccc(Cn3ccnc3)cn2)cc1 | 13.3 | 107 nM | 1420 nM |  |  |  |
| c1ccc(-c2ncc(Cn3ccnc3)c3ccccc23)cc1 | 3.5 | 87 nM | 302 nM |  |  |  |
| c1ccc(-c2ncc(Cn3ccnc3)cn2)cc1 | > 5 | 1120 nM | > 5000 nM |  |  |  |
| c1ccc(-c2cncc(Cc3ccc(-c4ccccc4)nc3)c2)cc1 | 0.4 | 1.3 nM | 0.5 nM |  |  |  |
| c1ccc(-c2ccc(Nc3cccnc3)cn2)cc1 |  | > 5000 nM | > 5000 nM |  |  |  |
| c1ccc(-c2ccc(Cc3cncnc3)cn2)cc1 | 12.9 | 240 nM | 3110 nM |  |  |  |
| c1ccc(-c2ccc(Cc3cccnc3)cn2)cc1 | 10.1 | 32 nM | 322 nM |  | 0% | 4% |
| CC(c1ccc(-c2ccsc2)nc1)n1ccnc1 (configuration not stated) | 9.1 | 21 nM | 151 nM |  |  |  |
| CC(C)(C(=O)c1cccnc1)c1cccnc1 [METYRAPONE] |  |  |  |  |  | 3% |
| Oc1cncc(Cc2ccc(-c3ccccc3)nc2)c1 | 16.4 | 51 nM | 836 nM |  |  |  |
| c1ccc(-c2cnc(Cn3ccnc3)cn2)cc1 | 1.7 | 610 nM | 1020 nM |  |  |  |
